Reference: ChEMBL document CHEMBL1123517, “Synthesis and antiallergic activity of a novel series of 5-lipoxygenase inhibitors” (J Med Chem, 1986)

Experiments:
[1] = test system: Cavia porcellus; assay: In vivo inhibition of ovalbumin induced bronchoconstriction in guinea pig by 50 mg/kg 10 min prior to challenge.; type: functional
How it was run: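 Male Hartley guinea pigs (350–600 g) sensitized to OA (5 mg ip + 5 mg sc), used 3–5 weeks later under pentobarbital (50 mg/kg ip), artificially ventilated. Indomethacin 10 mg/kg iv 9 min before challenge, chlorpheniramine 1.0 mg/kg iv 1 min later. Drug 50 mg/kg id 10 min before aerosolized 1% OA; controls saline.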

[2] = biological target: T1, Polyunsaturated fatty acid 5-lipoxygenase (Rattus norvegicus, UniProt P12527); assay: In vitro for inhibition of 5-HETE production in isolated rat polymorphonuclear leukocytes (PMNs); type: functional
T1 sequence (P12527 whole entry): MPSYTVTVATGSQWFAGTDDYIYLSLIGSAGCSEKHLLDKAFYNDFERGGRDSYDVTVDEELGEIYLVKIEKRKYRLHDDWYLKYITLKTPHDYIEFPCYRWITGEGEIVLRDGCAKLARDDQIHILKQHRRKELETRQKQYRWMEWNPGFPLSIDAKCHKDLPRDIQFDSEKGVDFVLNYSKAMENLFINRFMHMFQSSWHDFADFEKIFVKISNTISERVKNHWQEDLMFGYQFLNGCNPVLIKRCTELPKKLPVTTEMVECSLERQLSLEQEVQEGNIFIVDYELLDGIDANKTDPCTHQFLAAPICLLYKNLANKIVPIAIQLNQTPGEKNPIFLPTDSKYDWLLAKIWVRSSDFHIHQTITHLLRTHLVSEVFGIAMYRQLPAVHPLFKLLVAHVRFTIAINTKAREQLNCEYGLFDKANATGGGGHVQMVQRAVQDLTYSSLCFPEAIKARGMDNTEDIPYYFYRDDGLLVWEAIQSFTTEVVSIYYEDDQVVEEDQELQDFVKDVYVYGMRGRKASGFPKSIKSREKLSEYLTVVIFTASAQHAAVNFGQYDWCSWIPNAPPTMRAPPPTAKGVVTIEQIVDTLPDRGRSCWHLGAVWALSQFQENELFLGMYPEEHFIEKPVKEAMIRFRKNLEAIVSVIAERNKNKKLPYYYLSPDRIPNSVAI
How it was run: (§1)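 Peritoneal PMNs from female Wistar rats (150–250 g) given 6% glycogen ip; harvested at 24 h by lavage, resuspended at 2×10^7 cells/mL in HBSS with Ca2+/Mg2+ and 10 mM L-cysteine. Drug or vehicle preincubated 10 min at 37 °C; then A23187 (10 μM) plus 0.5 μCi [14C]arachidonic acid for 10 min. Stopped at pH 3.5, ether-extracted; IC50 per metabolite by nonlinear regression.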

[3] = biological target: T1, Polyunsaturated fatty acid 5-lipoxygenase; assay: In vitro for inhibition of LTB4 (leukotriene B4) production in isolated rat polymorphonuclear leukocytes (PMNs).; type: functional; how it was run: as §1
[4] = species on record: Cavia porcellus; assay: Competitive inhibition of LTD4-induced contraction of isolated guinea pig tracheal spiral strips
[5] = species on record: Rattus norvegicus; assay: Compound was tested in vitro for inhibition of 5-HETE production in isolated rat polymorphonuclear leukocytes (PMNs) at 50 uM; type: functional

IC50 [2]	IC50 [3]	Compound	inhibition in vivo at 50 mg/kg [1]	pKB [4]	inhibition at 50 µM [5]
		CCCc1c(OCc2cccc(NC(=O)CC(=O)OC)c2)ccc(C(C)=O)c1O	24.8%		
		COC(=O)CCC(=O)Nc1cccc(COc2ccc(C(C)=O)c(F)c2)c1	20.8%		
3.71 µM	3.87 µM	CCCCCC(=O)c1ccc(OCc2cccc(NC(=O)CCC(=O)OC)c2)cc1OC	0%		
14.2 µM	11.7 µM	COC(=O)CC(=O)Nc1cccc(COc2ccc(C(C)=O)c(O)c2)c1	61.4%	4.94	
		CCCCCC(=O)c1ccc(OCc2cccc(NC(=O)CC(=O)OC)c2)cc1O	-0.5%		
41 µM	21.6 µM	CCCc1c(OCCCCc2nnn[nH]2)ccc(C(C)=O)c1O [TOMELUKAST]	78.8%		
32.7 µM	39.3 µM	COC(=O)CCCC(=O)Nc1cccc(COc2ccc(C(C)=O)c(O)c2)c1	-0.1%		
1.59 µM	1.7 µM	CCCCCCc1ccc(OCc2cccc(NC(=O)CC(=O)OC)c2)cc1OC	-0.2%		
		CCCCCC(=O)c1ccc(OCc2cccc(NC(=O)CC(=O)OC)c2)cc1OC	0%		
25.5 µM	22.5 µM	COC(=O)CC(=O)Nc1cccc(COc2ccc(C(C)=O)c(F)c2)c1	0%		
5.35 µM	20.4 µM	COC(=O)C1CC(=O)N(c2cccc(COc3ccc(C(C)=O)c(F)c3)c2)C1 (configuration not stated)			
		COC(=O)CCC(=O)Nc1cccc(COc2ccc(C(C)=O)c(OC)c2)c1	0.11%		
5.6 µM	7.09 µM	CCc1ccc(OCc2cccc(NC(=O)CCC(=O)OC)c2)cc1OC	0.2%		
		COC(=O)CCCC(=O)Nc1cccc(COc2ccc(C(C)=O)c(F)c2)c1	0%		
		COC(=O)C(=O)Nc1cccc(COc2ccc(C(C)=O)c(F)c2)c1	57.3%		
		CCCCCC(=O)c1ccc(OCc2cccc(NC(=O)CCC(=O)OC)c2)cc1O	0%		
		COC(=O)CC(=O)Nc1cccc(COc2ccc(C(C)=O)c(OC)c2)c1	64.3%		
		CCCCCCc1ccc(OCc2cccc(NC(=O)CCC(=O)OC)c2)cc1OC	0.2%		
		COC(=O)CC(=O)Nc1cccc(COc2ccc(C(C)=O)cc2)c1	37.2%		< 50%
		COC(=O)CC(=O)Nc1cccc(COc2cccc(OC)c2)c1			< 50%
25.1 µM	39.5 µM	COC(=O)C(=O)Nc1cccc(COc2ccc(C(C)=O)c(O)c2)c1	0.1%		
		CCc1ccc(OCc2cccc(NC(=O)CC(=O)OC)c2)cc1OC	0.2%		
		COC(=O)CCC(=O)Nc1cccc(COc2ccc(C(C)=O)c(O)c2)c1	37.9%		
